We go through five compounds from ChEMBL document CHEMBL1806360, “Synthesis and biological evaluation of conformationally flexible as well as restricted dimers of monastrol and related dihydropyrimidones” (Eur J Med Chem, 2011).

Molecules are shown by their SMILES. In brackets after ≈: the same amount, converted by molar mass. Activity calls are given as the source filed them. The calls are words filed in the database; no cut-off is given here.

Test [1] concerns Pseudomonas aeruginosa. In words: Antibacterial activity against Pseudomonas aeruginosa assessed as zone of inhibition at 100 ug/ml by agar plate method. The settings on record: read-out: IZ. Type of test: functional. The gist of the method:
(§1)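 Well diffusion on Mueller-Hinton agar. Inoculum from 3–5 colonies was grown in nutrient broth and adjusted to 0.5 McFarland (about 1 × 10⁸ CFU/mL), then swabbed over the plate. Compounds were dissolved in DMSO and added to duplicate 6 mm wells. Plates were incubated 18 h at 37 °C, and inhibition zone diameter was read to the nearest mm. Ciprofloxacin was the positive control and DMSO the negative control.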

Test [2] has as its system Klebsiella pneumoniae. In words: Antibacterial activity against Klebsiella pneumoniae assessed as zone of inhibition at 50 ug/ml by agar plate method. Format: functional, organism-based. The method in brief: as §1
The subject of test [3] is Bacillus subtilis. In words: Antibacterial activity against Bacillus subtilis assessed as zone of inhibition at 50 ug/ml by agar plate method. Format: functional, organism-based. The method in brief:
as §1

Test [4] relates to MCF7. Kind of test: Ratio IC50 for monastrol to compound for human MCF7 cells. Type of test: functional.
Test [5] concerns Bacillus subtilis. In words: Antibacterial activity against Bacillus subtilis assessed as zone of inhibition at 100 ug/ml by agar plate method. The settings on record: read-out: IZ. Format: functional. The method in brief: as §1
For test [6], the system named is Escherichia coli. In words: Antibacterial activity against Escherichia coli assessed as zone of inhibition at 100 ug/ml by agar plate method. Format: functional. The settings on record: read-out: IZ. The gist of the method: as §1
The test system of test [7] is MCF7. Kind of test: Cytotoxicity against human MCF7 cells after 48 hrs by MTT assay. Particulars: MCF7, 48 h. Type of test: functional, cell-based. The method in brief: (§2)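 MTT assay. Medium with 10% FBS and 2 mM L-glutamine was DMEM for A431 and Colo-205, RPMI for A549, and MEM for MCF-7. Cultures were preincubated 24 h at 37 °C, 5% CO2. 1 × 10⁴ cells (trypan blue count) were exposed to 200, 100, 50, 25 and 10 concentration levels for 48 h at 37 °C. MTT was added for 4 h, formazan dissolved in DMSO, and A570 read. IC50 was curve-fitted from viability versus untreated cells, three experiments.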
(In general: Formazan colour is commonly taken as a measure of viable cells.)

Test [8] concerns COLO 205. Kind of test: Cytotoxicity against human COLO205 cells after 48 hrs by MTT assay. Format: functional, cell-based. The settings on record: COLO 205, 48 h. The gist of the method: as §2
Test [9] has as its system Staphylococcus aureus. Kind of test: Antibacterial activity against Staphylococcus aureus assessed as zone of inhibition at 100 ug/ml by agar plate method. Type of test: functional. The settings on record: read-out: IZ. The gist of the method:
as §1

For test [10], the system named is A-431. In words: Cytotoxicity against human A431 cells after 48 hrs by MTT assay. Format: functional, cell-based. Particulars: A-431, 48 h. The method in brief: as §2
Test [11] concerns Klebsiella pneumoniae. Kind of test: Antibacterial activity against Klebsiella pneumoniae assessed as zone of inhibition at 100 ug/ml by agar plate method. Type of test: functional. Particulars: read-out: IZ. The gist of the method: as §1
Test [12] deals with Staphylococcus epidermidis. In words: Antibacterial activity against Staphylococcus epidermidis assessed as zone of inhibition at 50 ug/ml by agar plate method. Format: functional, organism-based. The method in brief:
as §1

Test [13] concerns Staphylococcus epidermidis. In words: Antibacterial activity against Staphylococcus epidermidis assessed as zone of inhibition at 100 ug/ml by agar plate method. Format: functional. The settings on record: read-out: IZ. The gist of the method:
as §1

The test system of test [14] is Escherichia coli. In words: Antibacterial activity against Escherichia coli assessed as zone of inhibition at 50 ug/ml by agar plate method. Type of test: functional, organism-based. The method in brief:
as §1

Test [15] has as its system Nucleic Acid. In words: Binding affinity to calf thymus DNA assessed as change in melting temperature at compound to DNA ratio of 1:5 after 18 hrs at pH 7. Type of test: nucleic-acid assay. The settings on record: Bos taurus. The method in brief:
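Thermal melting of calf thymus DNA in 10 mM sodium phosphate with 1 mM Na2EDTA, pH 7.00. Compound was added from DMSO stock at a fixed 1:5 compound:DNA molar ratio. The mix was incubated 18 h at 37 °C, then A260 was monitored while heating at 1 °C/min over 40–90 °C. ΔTm is relative to DNA alone.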

For test [16], the system named is A549. Kind of test: Cytotoxicity against human A549 cells after 48 hrs by MTT assay. The settings on record: A549, 48 h. Format: functional, cell-based. The gist of the method:
as §2

In test [17] the test system is HT-29. In words: Cytotoxicity against human HT-29 cells after 48 hrs by MTT assay. Type of test: functional, cell-based. Particulars: HT-29, 48 h.
In test [18] the target is T1, Kinesin-like protein KIF11 (Homo sapiens, UniProt P52732).
T1 sequence (P52732 whole entry): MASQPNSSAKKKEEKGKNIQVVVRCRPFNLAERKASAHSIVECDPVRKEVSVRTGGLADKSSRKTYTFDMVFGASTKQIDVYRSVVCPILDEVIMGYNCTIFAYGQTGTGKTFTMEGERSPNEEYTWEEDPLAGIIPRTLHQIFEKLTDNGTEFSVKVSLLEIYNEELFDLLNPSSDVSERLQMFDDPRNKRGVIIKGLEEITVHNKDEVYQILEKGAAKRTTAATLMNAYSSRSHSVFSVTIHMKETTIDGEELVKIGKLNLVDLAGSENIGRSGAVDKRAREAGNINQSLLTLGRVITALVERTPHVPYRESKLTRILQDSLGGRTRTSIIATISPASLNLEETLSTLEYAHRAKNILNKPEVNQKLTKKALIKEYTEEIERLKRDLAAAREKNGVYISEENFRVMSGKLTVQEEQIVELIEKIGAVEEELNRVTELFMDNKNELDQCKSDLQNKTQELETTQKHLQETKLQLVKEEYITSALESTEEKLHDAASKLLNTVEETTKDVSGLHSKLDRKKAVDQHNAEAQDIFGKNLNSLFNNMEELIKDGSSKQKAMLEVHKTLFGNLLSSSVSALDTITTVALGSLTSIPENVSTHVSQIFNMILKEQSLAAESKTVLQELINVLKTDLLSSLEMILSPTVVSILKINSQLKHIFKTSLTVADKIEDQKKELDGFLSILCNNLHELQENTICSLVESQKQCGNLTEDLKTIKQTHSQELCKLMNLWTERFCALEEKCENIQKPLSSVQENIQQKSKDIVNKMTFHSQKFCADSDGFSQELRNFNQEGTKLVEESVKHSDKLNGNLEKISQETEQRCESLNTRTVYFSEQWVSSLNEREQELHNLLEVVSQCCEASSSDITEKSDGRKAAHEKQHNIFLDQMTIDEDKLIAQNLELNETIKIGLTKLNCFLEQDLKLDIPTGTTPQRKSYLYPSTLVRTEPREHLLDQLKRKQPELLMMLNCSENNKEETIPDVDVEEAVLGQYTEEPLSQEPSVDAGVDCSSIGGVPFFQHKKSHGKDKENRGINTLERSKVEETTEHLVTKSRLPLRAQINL
Kind of test: Inhibition of HsEg5.

Test [19] has as its system Staphylococcus aureus. In words: Antibacterial activity against Staphylococcus aureus assessed as zone of inhibition at 50 ug/ml by agar plate method. Format: functional. The settings on record: read-out: IZ. The gist of the method:
as §1

The test system of test [20] is Pseudomonas aeruginosa. In words: Antibacterial activity against Pseudomonas aeruginosa assessed as zone of inhibition at 50 ug/ml by agar plate method. Type of test: functional. Particulars: read-out: IZ. The gist of the method:
as §1

By IC50 is commonly meant the midpoint of a concentration-inhibition curve. Higher therefore signals lower potency. In general, ΔTm refers to the shift of the melting midpoint relative to a reference. For `CCOC(=O)C1=C(C)NC(=S)NC1c1cccc(OCCCOc2cccc(C3NC(=S)NC(C)=C3C(=O)OCC)c2)c1` (configuration not stated), the zone of inhibition at 100 µg/mL was found to be 12 mm in test [1]; 8 mm in test [5]; 20 mm in test [6]; 10 mm in test [9]; 5 mm in [11]; 15 mm in [13]. Moreover, the outcome in test [2], in test [3], in [12] and in [14] was inactive. The “Ratio IC50” value in [4] was 3. Also, the concentration for half-maximal inhibition (IC50) was 16 µg/mL (≈ 25.6 µM) in test [7]; 144 µg/mL (≈ 230 µM) in test [8]; 76 µg/mL (≈ 122 µM) in test [10]; 120 µg/mL (≈ 192 µM) in test [16]; > 200 µg/mL in test [17]. Moreover, the ΔTm in [15] was determined as 0.1 °C.

On to `CCOC(=O)C1=C(C)NC(=S)NC1c1cccc(O)c1` (configuration not stated) [MONASTROL], for which the IC50 in test [7] was 45 µg/mL (≈ 154 µM); in test [8], 164 µg/mL (≈ 561 µM); in test [10], 53 µg/mL (≈ 181 µM); in test [18], 14 µM; in [16], 118 µg/mL (≈ 404 µM). For the same compound, the ΔTm in test [15] turned out to be 0 °C.

Turning to `CCOC(=O)C1=C(C)NC(=S)NC1c1ccc(OCCCOc2ccc(C3NC(=S)NC(C)=C3C(=O)OCC)cc2OC)c(OC)c1` (configuration not stated), in [4], the “Ratio IC50” value is listed as 2. The IC50 is 22 µg/mL (≈ 32.1 µM) in [7]; 49 µg/mL (≈ 71.5 µM) in [8]; 66 µg/mL (≈ 96.4 µM) in test [10]; 116 µg/mL (≈ 169 µM) in test [16]; > 200 µg/mL in [17].

`CCOC(=O)C1=C(C)NC(=S)NC1c1cccc(OC/C=C/COc2cccc(C3NC(=S)NC(C)=C3C(=O)OCC)c2)c1` (configuration not stated): the zone of inhibition at 100 µg/mL in test [1] is 15 mm; in [5], 12 mm; in test [6], 10 mm; in [9] it was 8 mm; in test [11] it was 8 mm; in test [13], 18 mm. For the same compound, the result in test [2], in [3], in [12] and in test [14] was inactive. Besides, the half-inhibitory concentration (IC50) was 175 µg/mL (≈ 275 µM) in test [7]; > 200 µg/mL in test [8]; 185 µg/mL (≈ 291 µM) in [10]; > 200 µg/mL in test [16]; > 200 µg/mL in [17]. Besides, the shift in melting temperature (ΔTm) in test [15] stood at 2.5 °C.

`CCOC(=O)C1=C(C)NC(=S)NC1c1ccc(OCCCCCOc2ccc(C3NC(=S)NC(C)=C3C(=O)OCC)cc2OC)c(OC)c1` (configuration not stated): the zone of inhibition at 100 µg/mL in [1] was 20 mm; in test [5], 8 mm; in test [6], 10 mm; in test [9] it was 19 mm; in test [11], 10 mm; in test [13], 10 mm. Moreover, the result in [2], in test [3], in [12] and in test [14] was inactive. In addition, the zone of inhibition at 50 µg/mL in test [19] amounted to 10 mm; in [20] it was 12 mm. Besides, the IC50 in test [7] was 180 µg/mL (≈ 252 µM); in [8], 113 µg/mL (≈ 159 µM); in [10], 124 µg/mL (≈ 174 µM); in test [16], > 200 µg/mL; in test [17], > 200 µg/mL.
